ChEMBL document CHEMBL1914423, “New imidazo[2,1-b]thiazole derivatives: synthesis, in vitro anticancer evaluation, and in silico studies” (Eur J Med Chem, 2011)

Experiments:
Assay type in all cases: functional
[1] = tested on: CCRF-CEM; assay: Anticancer activity against human CCRF-CEM cells after 48 hrs by SRB assay
In short: (§1)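 NCI five-dose screen. Cells in RPMI 1640 with 5% FBS and 2 mM L-glutamine, seeded at 5000–40,000 cells/well according to doubling time, then pre-incubated 24 h at 37 °C in 5% CO2. Drugs dissolved in DMSO, five concentrations by 10-fold or 1/2-log dilution. Cells fixed with TCA, SRB-stained, A515 read. IC50 solved from [(Ti−Tz)/(C−Tz)]×100 = 50.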

[2] = tested on: HL-60(TB); assay: Anticancer activity against human HL-60(TB) cells after 48 hrs by SRB assay; conditions: HL-60, 48 h
In short: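 NCI-60 five-dose screen. Cells grown in RPMI 1640 with 5% FBS and 2 mM L-glutamine, seeded at 5000–40,000 cells/well, and held 24 h at 37 °C and 5% CO₂ before drug. DMSO stocks were diluted into five concentrations (10-fold or ½-log steps). Settled suspension cells were fixed with cold TCA, SRB-stained, and read at 515 nm. […] was taken where [(Ti−Tz)/(C−Tz)]×100 = 50.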

[3] = tested on: K562; assay: Anticancer activity against human K562 cells after 48 hrs by SRB assay; conditions: K562, 48 h; in short: as §1
[4] = tested on: A549; assay: Anticancer activity against human A549 cells after 48 hrs by SRB assay; conditions: A549, 48 h; in short: as §1
[5] = tested on: NCI-H226; assay: Anticancer activity against human NCI-H226 cells after 48 hrs by SRB assay; conditions: NCI-H226, 48 h
[6] = tested on: NCI-H460; assay: Anticancer activity against human NCI-H460 cells after 48 hrs by SRB assay; conditions: NCI-H460, 48 h
[7] = tested on: HCC 2998; assay: Anticancer activity against human HCC2998 cells after 48 hrs by SRB assay; conditions: HCC 2998, 48 h; in short: as §1
[8] = tested on: HCT-116; assay: Anticancer activity against human HCT116 cells after 48 hrs by SRB assay; conditions: HCT-116, 48 h; in short: as §1
[9] = tested on: KM12; assay: Anticancer activity against human KM12 cells after 48 hrs by SRB assay; conditions: KM12, 48 h; in short: as §1
[10] = tested on: SF-295; assay: Anticancer activity against human SF295 cells after 48 hrs by SRB assay; conditions: SF-295, 48 h
[11] = tested on: SNB-19; assay: Anticancer activity against human SNB19 cells after 48 hrs by SRB assay; conditions: SNB-19, 48 h
[12] = tested on: U-251; assay: Anticancer activity against human U251 cells after 48 hrs by SRB assay; conditions: U-251, 48 h
In short: (§2)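 NCI-60 five-dose mode: cells in RPMI 1640 with 5% FBS and 2 mM glutamine, plated at 5000–40,000 cells/well, and preincubated 24 h, with time-zero plates TCA-fixed. Drug given at five concentrations (10-fold or ½-log serial dilutions). Cold TCA fixation 60 min at 4 °C, SRB stain, Tris solubilization, A515. IC50 taken where [(Ti−Tz)/(C−Tz)]×100 = 50.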

[13] = tested on: LOX IMVI; assay: Anticancer activity against human LOXIMVI cells after 48 hrs by SRB assay; in short: as §1
[14] = tested on: M14; assay: Anticancer activity against human M14 cells after 48 hrs by SRB assay; conditions: M14, 48 h; in short: as §1
[15] = tested on: SK-MEL-5; assay: Anticancer activity against human SK-MEL-5 cells after 48 hrs by SRB assay; conditions: SK-MEL-5, 48 h
[16] = tested on: UACC-62; assay: Anticancer activity against human UACC62 cells after 48 hrs by SRB assay; conditions: UACC-62, 48 h; in short: as §2
[17] = tested on: IGROV-1; assay: Anticancer activity against human IGROV1 cells after 48 hrs by SRB assay; conditions: IGROV-1, 48 h; in short: as §1
[18] = tested on: NCI/ADR-RES; assay: Anticancer activity against human NCI/ADR-RES cells after 48 hrs by SRB assay
[19] = tested on: A498; assay: Anticancer activity against human A498 cells after 48 hrs by SRB assay; conditions: A498, 48 h; in short: as §1
[20] = tested on: ACHN; assay: Anticancer activity against human ACHN cells after 48 hrs by SRB assay; in short: as §1
[21] = tested on: RXF 393; assay: Anticancer activity against human RXF393 cells after 48 hrs by SRB assay; conditions: RXF 393, 48 h
[22] = tested on: SN12C; assay: Anticancer activity against human SN12C cells after 48 hrs by SRB assay
[23] = tested on: UO-31; assay: Anticancer activity against human UO31 cells after 48 hrs by SRB assay; conditions: UO-31, 48 h; in short: as §2
[24] = tested on: DU-145; assay: Anticancer activity against human DU145 cells after 48 hrs by SRB assay; conditions: DU-145, 48 h; in short: as §1
[25] = tested on: MCF7; assay: Anticancer activity against human MCF7 cells after 48 hrs by SRB assay; conditions: MCF7, 48 h; in short: as §1
[26] = Anticancer activity against human Hs 578T cells after 48 hrs by SRB assay; in short: as §1
[27] = read-out: LC50 (the source's name)

O=C(NCCNc1nccc(-c2c(-c3cccc(O)c3)nc3sccn23)n1)c1ccccc1O
GI50 [1]: 3.43 µM
TGI [1]: > 100 µM
CC50 [1, 27]: > 100 µM
GI50 [2]: 4.95 µM
LC50 [2]: > 100 µM
TGI [2]: > 100 µM
GI50 [3]: 6.06 µM
TGI [3]: > 100 µM
CC50 [3, 27]: > 100 µM
GI50 [4]: 11 µM
LC50 (concentration giving 50% net tumour cell kill) [4]: > 100 µM
TGI [4]: 49 µM
GI50 [5]: 4.61 µM
LC50 (concentration killing 50% of tumour cells) [5]: > 100 µM
TGI [5]: 29.6 µM
GI50 [6]: 7.88 µM
LC50 [6]: > 100 µM
TGI [6]: 31 µM
GI50 [7]: 3.55 µM
TGI [7]: 16.5 µM
CC50 [7, 27]: > 100 µM
GI50 [8]: 5.13 µM
TGI [8]: > 100 µM
CC50 [8, 27]: > 100 µM
GI50 [9]: 6.38 µM
TGI [9]: 27.3 µM
CC50 [9, 27]: > 100 µM
GI50 [10]: 7.69 µM
TGI [10]: 27.2 µM
CC50 [10, 27]: 83.9 µM
GI50 [11]: 5.02 µM
TGI [11]: > 100 µM
CC50 [11, 27]: > 100 µM
GI50 [12]: 152 nM
TGI [12]: 18.7 µM
CC50 [12, 27]: 64.6 µM
GI50 [13]: 335 nM
TGI [13]: 16.4 µM
CC50 [13, 27]: 75.1 µM
GI50 [14]: 683 nM
TGI [14]: 39 µM
CC50 [14, 27]: > 100 µM
GI50 [15]: 4.57 µM
TGI [15]: 53.3 µM
CC50 [15, 27]: > 100 µM
GI50 [16]: 8.32 µM
TGI [16]: 96.9 µM
CC50 [16, 27]: > 100 µM
GI50 [17]: 17.4 µM
TGI [17]: 92.9 µM
CC50 [17, 27]: > 100 µM
GI50 [18]: 5.05 µM
TGI [18]: 68.5 µM
CC50 [18, 27]: > 100 µM
GI50 [19]: 14.5 µM
TGI [19]: 33.7 µM
CC50 [19, 27]: 78.1 µM
GI50 [20]: 3.89 µM
TGI [20]: > 100 µM
CC50 [20, 27]: > 100 µM
GI50 [21]: 3.19 µM
TGI [21]: 21.2 µM
CC50 [21, 27]: > 100 µM
GI50 [22]: 2840 nM
TGI [22]: 74.9 µM
CC50 [22, 27]: > 100 µM
GI50 [23]: 5.68 µM
TGI [23]: 19.7 µM
CC50 [23, 27]: 72.8 µM
GI50 [24]: 5.22 µM
TGI [24]: 43.3 µM
CC50 [24, 27]: > 100 µM
GI50 [25]: 4.03 µM
TGI [25]: 22.2 µM
CC50 [25, 27]: > 100 µM
GI50 [26]: 2960 nM
TGI [26]: 26.9 µM
CC50 [26, 27]: > 100 µM
